# Screens as filed in PubChem.
# An excerpt weighted towards active compounds, which were near 2% of everything screened.
# RAD52 anneal inh: RAD52 (human) annealing inhibition. actives 0.46% (n = 360,000). P43351. recombinant RAD52 DNA annealing, FRET fluorescence. inhibition, % at 18.7 µM;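 active = every replicate showing at least 50% inhibition; inconclusive = mean inhibition at least 50% but not in every replicate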
# E-sel inducer: induces E-selectin expression in human endothelial cells; actives 0.37% (n = 260,000); activation, % at 7.58 µM; HUVEC E-selectin immunofluorescence imaging; normalized: neutral wells 0, TNF-alpha wells 100; AID 686992;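 active = mean E-selectin-positive cell signal at least 10% of the positive control, reached in at least 60% of replicates, without over 20% cell loss; inconclusive = no rule given, readout overlaps actives, possibly toxicity-flagged; inactive = the rest, including those meeting only one limit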
# Target sequence (P16581 whole entry, looked up): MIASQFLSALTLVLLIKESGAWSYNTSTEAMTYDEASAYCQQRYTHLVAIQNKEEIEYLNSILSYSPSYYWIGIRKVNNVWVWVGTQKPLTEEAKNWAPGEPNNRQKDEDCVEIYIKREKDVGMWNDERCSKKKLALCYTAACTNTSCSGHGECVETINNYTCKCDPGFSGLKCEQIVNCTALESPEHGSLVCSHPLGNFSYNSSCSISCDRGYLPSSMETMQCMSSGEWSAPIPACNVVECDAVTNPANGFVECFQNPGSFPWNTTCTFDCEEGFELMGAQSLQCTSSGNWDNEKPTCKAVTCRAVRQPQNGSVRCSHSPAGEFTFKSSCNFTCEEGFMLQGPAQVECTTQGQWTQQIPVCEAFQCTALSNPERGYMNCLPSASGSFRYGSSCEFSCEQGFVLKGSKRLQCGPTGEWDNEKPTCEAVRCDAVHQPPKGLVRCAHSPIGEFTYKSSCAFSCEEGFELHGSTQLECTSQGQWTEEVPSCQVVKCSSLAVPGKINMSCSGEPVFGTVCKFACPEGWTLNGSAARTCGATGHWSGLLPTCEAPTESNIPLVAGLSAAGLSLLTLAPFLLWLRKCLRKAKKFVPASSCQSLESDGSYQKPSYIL
#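 Test system – human umbilical vein endothelial cells (HUVEC), E-selectin induction · Input – 3,000 HUVEC seeded per well · Buffer or medium – EGM-2, gelatin · Compound dosing – single-point compound dose · Detection – immunofluorescence imaging · Measure – percent E-selectin-positive cells · Controls – TNF-alpha high, DMSO low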
# rRNA inh HTS: inhibits bacterial ribosomal RNA function over humanized ribosomes | E. coli WT GFP vs humanized-ribosome RFP mutants, fluorescence, 24 h; hits give low values; DMSO median 0, no signal -100 | GFP signal change (wild-type ribosome), % (concentration not given with the values) | actives 1.6% (n = 350,000) | AID 720706;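 active = significant combined selectivity score with lowered wild-type GFP, culture density cut under 30%, mutant RFP and density less affected; inactive = any of these conditions unmet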
# PglD DTNB: blocks C. jejuni PglD acetyltransferase activity | purified PglD enzyme, DTNB colorimetric CoA detection | actives 0.098% (n = 360,000) | inhibition, % at 12.5 µM; in the data active = inhibition above about 16%, passing the limit was not always enough; inconclusive = no clear call, values can overlap the other calls
# RAD54 branch: blocks human RAD54 Holliday junction branch migration | FAM/BHQ fluorescence | Q92698 | actives 0.14% (n = 360,000) | AID 602329 | inhibition, % at 10.4 µM;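 active = mean normalized replicate activity at least 40 and at least half of replicates scoring 40 or more; inconclusive = only one of the two criteria met; inactive = mean below 40 and under half of replicates reaching 40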;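 also: 0% = median of neutral control wells and 100% = median of positive control wells; inhibitors cause a drop in the FAM fluorescence signal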
# XiGFP reactiv: activators of X-chromosome reactivation in mouse fibroblasts | XiGFP mouse fibroblasts, % GFP-positive cells imaging, 3 d; cells co-treated with 5-aza-dC sensitizer; scaled so ellipticine positive control = 100% | AID 743238 | activation, % at 7.58 µM | actives 0.055% (n = 360,000);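 active = mean normalized replicate activation at least 10% and every replicate at or above 10%; inconclusive = only one of the two criteria met; inactive = mean below 10% and not all replicates reach 10%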;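 also: 0% = median of on-plate neutral control wells and 100% = ellipticine 6 µM median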
#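 Material: XiGFP fibroblasts, SV40-immortalized; Buffer or medium: DMEM containing 5-aza-dC; Compound dosing: single point; Times: 3 days compound exposure.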
# HepG2 tox: kills or reduces viability of HepG2 cells; shares compounds with rRNA inh HTS; activity change, negative = cytotoxicity, unspecified at 26 µM; AID 743480; ATP luminescence, 72 h; 30 tested, under 10 active;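 active = compounds whose fitted half-maximal signal-loss concentration is at most twice their highest valid dose; inconclusive = flat curve with 30 to 70% signal loss, or poor fit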
# AID977621: wild-type E. coli growth inhibition versus H69 humanized strain – H69 mutant RFP, wild-type GFP, cherry-pick, dose response; fluorescence, 24 h; activity change, negative = inhibition at 50 µM; AID 977621; 1,900 tested, under 10 active; shares compounds with rRNA inh HTS;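 active = Wild-type ribosome reporter drop at least double the humanized mutant ribosome reporter drop, growth loss under a set limit; inconclusive = no clear call, values can overlap the other calls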;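 also: wild-type GFP and H69 mutant RFP strains grown together 50/50 in each well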
# AID977628: E. coli growth inhibition, wild-type GFP versus h24 humanized RFP strain, dose response, h24 mutant RFP vs wild-type GFP, cherry-pick. 1,900 tested, under 10 active. E. coli WT GFP strain growth, fluorescence, 24 h. shares compounds with rRNA inh HTS. activity change, negative = inhibition at 50 µM;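 active = compound lowering the normal-ribosome reporter at least twice as much as the humanized-ribosome reporter, growth loss under a set limit; inconclusive = no clear call, values can overlap the other calls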;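 also: wild-type GFP and h24 humanized RFP strains co-cultured 1 to 1 per well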
# Starred values were filed as active, the others as inactive; ? = inconclusive; . = not tested or not shown.
SMILES,RAD52 anneal inh,E-sel inducer,rRNA inh HTS,PglD DTNB,RAD54 branch,XiGFP reactiv,AID977621,AID977628,others
CSc1nc(N)nc(SC2C=CCCC2)c1C#N (stereo unspecified),-5,.,-24*,-4,-9,.,.,?,HepG2 tox=23
CO[C@@H]1CN(C)C(=O)c2ccc(NC(=O)c3nc4ccccc4s3)cc2OC[C@@H](C)N(Cc2ccncc2)C[C@@H]1C,11,0,-25*,4,-2,0,.,?,
C[C@H]1CCCCO[C@H](CN(C)Cc2ccccc2)[C@@H](C)CN([C@@H](C)CO)C(=O)c2cc(NS(=O)(=O)c3ccc(Cl)cc3)ccc2O1,47,.,-9,3,-2,0,.,.,
Cc1cccc(C)c1NC(=O)C1(C)CSCC(=O)N1CCOc1ccccc1 (stereo unspecified),4,0,-22*,.,.,0,-12,-18,
O=C(C[C@H]1C=C[C@@H](NC(=O)C2CC2)[C@H](CO)O1)NC1CCC1,10,0,2,-1,5,-1,.,.,
COC(=O)[C@@]1(C)[C@H]2C(=O)N(Cc3ccccc3)C(=O)[C@H]2[C@H]2CN=C(SCc3ccc(C#N)cc3)N21,-9,1,-2,-6,-6,0,.,.,
CC(C)NC(=O)Nc1ccc2c(c1)C(=O)N([C@H](C)CO)C[C@H](C)[C@H](CN(C)Cc1ccc(C(F)(F)F)cc1)O2,-14,-20,0,7,-6,0,.,.,
COC(=O)c1c(C)oc(C)c1S(=O)(=O)NC(c1ccccc1)c1ccccc1,-11,4,-35*,-1,-13,0,-21,.,
COc1cccc(C(=O)Nc2cc(C)nn2-c2ccccc2)c1OC,-9,0,-34*,-1,1,0,.,.,HepG2 tox=14
CCN(CC)CC(=O)Nc1ccc(-c2ccc(NC(=O)CN(CC)CC)c(OC)c2)cc1OC,7,.,-23*,.,.,0,-25,.,
CC(=O)Nc1ccc2c(c1)CC(=O)N(C)C[C@H](C)[C@@H](CN(C)C)O2,.,.,0,.,.,0,.,.,
CC(C)NC(=O)c1cc(-c2ccc(F)cc2OC(C)C)n[nH]1,-7,0,-5,2,1,0,.,.,
O=C(C[C@@H]1CC[C@H](NC(=O)Nc2cc(F)ccc2F)[C@H](CO)O1)NCc1ccccn1,11,0,3,0,-1,0,.,.,
COc1ccc(NC(=O)N(C)C[C@H]2Oc3cc(-c4ccc(C)cc4)ccc3S(=O)(=O)N([C@H](C)CO)C[C@@H]2C)cc1,29,0,7,-2,0,0,.,.,
Fc1ccc(-n2cc(CNCCc3ccncc3)c(-c3ccccc3Cl)n2)cc1,-11,.,-15,4,-12,0,.,.,
CC(C)C[C@H]1COc2cc(Br)ccc2S(=O)(=O)N1,-12,-1,-22*,-6,-7,0,0.022,?,
COc1ccc(NC(=O)Nc2cccc3c2O[C@@H](CN(C)S(=O)(=O)c2ccc(Cl)cc2)[C@H](C)CN([C@@H](C)CO)C3=O)cc1,6,0,-2,1,10,0,-20,.,
COCC#Cc1ccc([C@H]2[C@H](CO)N3C(=O)CN(C(=O)c4ccncc4)C[C@@H]23)cc1,1,0,6,.,.,0,.,.,
C[C@@H]1CCCCO[C@H](CN(C)C(=O)CCCN(C)C)[C@H](C)CN([C@@H](C)CO)C(=O)c2cc(NC(=O)Nc3cccc4ccccc34)ccc2O1,30,0,-36*,-1,10,0,.,.,HepG2 tox=15
CCC[N+]1(CC#CC(O)(c2ccccc2)C2CCCCC2)CCCCC1 (stereo unspecified),-18,.,-36*,.,.,0,-4.8,-11,
O=C(NCc1ccc(Cl)cc1)c1csc(-c2cccnc2)n1,-11,0,-37*,.,.,0,?,.,
Cc1ccc(C(=O)c2ccccc2C(=O)OCC(=O)NC(C)(C)C)cc1,-12,5,-20*,6,-4,0,-22,.,
